One test relates to Staphylococcus aureus. The test can be described thus: Antimicrobial activity against Staphylococcus aureus ATCC 6538P by agar dilution method. Format: functional. Particulars: Staphylococcus aureus, ATCC 6538P; read-out: MIC. In short, it runs like this:
(§1)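 Read-out is the minimal inhibitory concentration, found by agar dilution against the named strain.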

The next test deals with Bacillus spizizenii. Nature of the test: Antimicrobial activity against Bacillus subtilis ATCC 6633 by agar dilution method. Type of test: functional. The conditions noted are these: Bacillus spizizenii, ATCC 6633; read-out: MIC. The method, boiled down: as §1
The test system of a further test is Klebsiella pneumoniae. Nature of the test: Antimicrobial activity against Klebsiella pneumoniae ATCC 10031 by agar dilution method. Type of test: functional. Particulars: Klebsiella pneumoniae, ATCC 10031; read-out: MIC. In short, it runs like this:
as §1

The target of test [1] is Bacterial 70S ribosome (Bacteria) (UniProt P0A7V0+P60723+P0AG67+P0A7R5+P0A7R9+P0A7S3+P0A7S9+P0AG59+P0ADZ4+P0A7T3+P0AG63+P0A7T7+P0A7U3+P0A7U7+P68679+P0A7V3+P0A7V8+P0A7W1+P02358+P02359+P0A7W7+P0A7X3+P0A7J3+P0A7J7+P0AA10+P0ADY3+P02413+P0ADY7+P0AG44+P0C018+P0A7K6+P0A7L0+P0A7L3+P0AG48+P61175+P0ADZ0+P60624+P68919+P0A7L8+P0A7M2+P0A7M6+P60422+P0AG51+P0A7N1+P0A7M9+P0A7N4+P0A7N9+P0A7P5+P0A7Q1+Q2EEQ2+P0A7Q6+P60438+P62399+P0AG55+P0A7K2). Nature of the test: (§2) Displacement of [14C]erythromycin from Escherichia coli ribosomes after 30 mins by scintillation spectrometer analysis. The method, boiled down: (§3)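 NH4Cl-washed E. coli ribosomes with [14C]erythromycin A and varied competitor concentrations in 0.01 M Tris-HCl pH 7.2, 0.1 M KCl, 0.004 M MgCl2, 0.01 M NH4Cl. Incubated 30 min at 24 °C, stopped by dilution in cold Tris/KCl/MgCl2 buffer, membrane-filtered, washed three times, dried, scintillation counted. Reports the concentration giving 50% inhibition of binding.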

The next test has as its target Bacterial 70S ribosome. The test is described as §2. In short, it runs like this:
as §3

Values after ≈ are worked out from the molar mass of the structure shown.

As for `CCCC(=O)O[C@H]1/C=C/C=C/C[C@@H](C)OC(=O)C[C@@H](O)[C@H](OC)[C@@H](O[C@@H]2O[C@H](C)[C@@H](O[C@H]3C[C@@](C)(O)[C@@H](OC(=O)CCC)[C@H](C)O3)[C@H](N(C)C)[C@H]2O)[C@@H](CC=O)C[C@H]1C`, the MIC with Staphylococcus aureus is 1.6 µg/mL (≈ 1.9 µM); in the test with Bacillus spizizenii it was 1.6 µg/mL (≈ 1.9 µM); in the test with Klebsiella pneumoniae, 50 µg/mL (≈ 59.4 µM). In test [1], the pK50 stood at 6. On Bacterial 70S ribosome, this molecule had an IC50 of 0.9 µM.
Turning to `CCCC(=O)O[C@H]1[C@H](C)O[C@@H](O[C@H]2[C@H](N(C)C)[C@@H](OC(C)=O)[C@H](O[C@H]3[C@@H](CC=O)C[C@@H](C)[C@@H](OC(C)=O)/C=C/C=C/C[C@@H](C)OC(=O)C[C@@H](O)[C@@H]3OC)O[C@@H]2C)C[C@@]1(C)O`, the MIC with Staphylococcus aureus amounted to 1.6 µg/mL (≈ 1.87 µM); in the test on Bacillus spizizenii it was 0.8 µg/mL (≈ 0.935 µM); in the test on Klebsiella pneumoniae, 100 µg/mL (≈ 117 µM). Further, the pK50 in test [1] came to 4.6. In addition, the IC50 at Bacterial 70S ribosome was 23.4 µM.
Regarding `CCCC(=O)O[C@H]1[C@H](C)O[C@@H](O[C@H]2[C@H](N(C)C)[C@@H](OC(C)=O)[C@H](O[C@H]3[C@@H](CC=O)C[C@@H](C)[C@@H](O)/C=C/C=C/C[C@@H](C)OC(=O)C[C@@H](OC(C)=O)[C@@H]3OC)O[C@@H]2C)C[C@@]1(C)O`, the MIC in the test on Staphylococcus aureus stood at 0.8 µg/mL (≈ 0.935 µM); in the test on Bacillus spizizenii, 0.8 µg/mL (≈ 0.935 µM); in the test on Klebsiella pneumoniae, 100 µg/mL (≈ 117 µM). The molecule also yielded a pK50 in test [1] of 4.7. In addition, on Bacterial 70S ribosome, the IC50 is 20.9 µM.
For the molecule `CO[C@@H]1[C@@H](O[C@@H]2O[C@H](C)[C@@H](O[C@H]3C[C@@](C)(O)[C@@H](OC(=O)CC(C)C)[C@H](C)O3)[C@H](N(C)C)[C@H]2O)[C@@H](CC=O)C[C@@H](C)[C@@H](OC(=O)CCl)/C=C/C=C/C[C@@H](C)OC(=O)C[C@H]1OC(C)=O`, the MIC came out at 0.8 µg/mL (≈ 0.884 µM) with Staphylococcus aureus, 0.4 µg/mL (≈ 0.442 µM) in the test on Bacillus spizizenii and 50 µg/mL (≈ 55.3 µM) with Klebsiella pneumoniae. This molecule also displayed a pK50 in test [1] of 5.8. Besides, at Bacterial 70S ribosome, the IC50 stood at 1.7 µM.
In the case of `CO[C@@H]1[C@@H](O[C@@H]2O[C@H](C)[C@@H](O[C@H]3C[C@@](C)(O)[C@@H](OC(=O)CC(C)C)[C@H](C)O3)[C@H](N(C)C)[C@H]2O)[C@@H](CC=O)C[C@@H](C)[C@@H](OC(C)=O)/C=C/C=C/C[C@@H](C)OC(=O)C[C@H]1OC(C)=O`, the figures for the MIC in the test with Staphylococcus aureus, in the test with Bacillus spizizenii and in the test with Klebsiella pneumoniae were 1.6 µg/mL (≈ 1.84 µM), 1.6 µg/mL (≈ 1.84 µM) and 50 µg/mL (≈ 57.5 µM), respectively. In test [1], this molecule displayed a pK50 of 5.9. This molecule yielded an IC50 at Bacterial 70S ribosome of 1.3 µM.
Take `CO[C@@H]1[C@@H](O[C@@H]2O[C@H](C)[C@@H](O[C@H]3C[C@@](C)(O)[C@@H](OC(=O)CC(C)C)[C@H](C)O3)[C@H](N(C)C)[C@H]2OC(=O)CCC(=O)O)[C@@H](CC=O)C[C@@H](C)[C@@H](O)/C=C/C=C/C[C@@H](C)OC(=O)C[C@H]1OC(C)=O`: the MIC in the test on Staphylococcus aureus stood at 1.6 µg/mL (≈ 1.72 µM); with Bacillus spizizenii, 1.6 µg/mL (≈ 1.72 µM); with Klebsiella pneumoniae, 25 µg/mL (≈ 26.9 µM). The molecule further gave a pK50 in test [1] of 5.5. Further, the IC50 on Bacterial 70S ribosome amounted to 3.5 µM.
Consider `CO[C@H]1C(O)CC(=O)O[C@H](C)C/C=C/C=C/[C@H](OC(C)=O)[C@H](C)C[C@H](CC=O)[C@@H]1O[C@@H]1O[C@H](C)[C@@H](O[C@H]2C[C@@](C)(O)[C@@H](O)[C@H](C)O2)[C@H](N(C)C)[C@H]1O` (single isomer, unassigned), for which the MIC stood at 6.3 µg/mL (≈ 8.47 µM) in the test on Staphylococcus aureus, 3.1 µg/mL (≈ 4.17 µM) in the test with Bacillus spizizenii and 100 µg/mL (≈ 134 µM) with Klebsiella pneumoniae. Further, the pK50 in test [1] turned out to be 5.6. Besides, the IC50 at Bacterial 70S ribosome stood at 2.8 µM.
For `CCC(=O)O[C@H]1/C=C/C=C/C[C@@H](C)OC(=O)C[C@@H](O)[C@H](OC)[C@@H](O[C@@H]2O[C@H](C)[C@@H](O[C@H]3C[C@@](C)(O)[C@@H](OC(=O)C(C)CC)[C@H](C)O3)[C@H](N(C)C)[C@H]2O)[C@@H](CC=O)C[C@H]1C` (stereo not given in full), the results for the MIC in the test with Staphylococcus aureus, in the test with Bacillus spizizenii and in the test with Klebsiella pneumoniae were 1.6 µg/mL (≈ 1.9 µM), 0.8 µg/mL (≈ 0.95 µM) and 50 µg/mL (≈ 59.4 µM), respectively. In test [1], the pK50 came out at 5.8. At Bacterial 70S ribosome, this molecule returned an IC50 of 1.7 µM.
With `CCC(=O)O[C@H]1/C=C/C=C/C[C@@H](C)OC(=O)C[C@@H](OC(C)=O)[C@H](OC)[C@@H](O[C@@H]2O[C@H](C)[C@@H](O[C@H]3C[C@@](C)(O)[C@@H](OC(=O)CC(C)C)[C@H](C)O3)[C@H](N(C)C)[C@H]2O)[C@@H](CC=O)C[C@H]1C`, the MIC in the test on Staphylococcus aureus turned out to be 3.1 µg/mL (≈ 3.51 µM); in the test on Bacillus spizizenii, 0.4 µg/mL (≈ 0.452 µM); in the test on Klebsiella pneumoniae, 100 µg/mL (≈ 113 µM). In test [1], the pK50 was 5.7. Besides, the IC50 at Bacterial 70S ribosome amounted to 1.9 µM.
`CCCC(=O)O[C@H]1[C@H](C)O[C@@H](O[C@H]2[C@H](N(C)C)[C@@H](OC(C)=O)[C@H](O[C@H]3[C@@H](CC=O)C[C@@H](C)[C@@H](O)/C=C/C=C/C[C@@H](C)OC(=O)C[C@@H](O)[C@@H]3OC)O[C@@H]2C)C[C@@]1(C)O`: the results for the MIC in the test on Staphylococcus aureus, in the test on Bacillus spizizenii and in the test with Klebsiella pneumoniae were 1.6 µg/mL (≈ 1.97 µM), 0.8 µg/mL (≈ 0.983 µM) and 12.5 µg/mL (≈ 15.4 µM), respectively. In test [1], this molecule returned a pK50 of 4.8. Besides, the half-maximal inhibitory concentration (IC50) at Bacterial 70S ribosome is 14.8 µM.
For the molecule `CCCC(=O)O[C@H]1[C@H](C)O[C@@H](O[C@H]2[C@H](N(C)C)[C@@H](O)[C@H](O[C@H]3[C@@H](CC=O)C[C@@H](C)[C@@H](OC(=O)CCl)/C=C/C=C/C[C@@H](C)OC(=O)C[C@@H](O)[C@@H]3OC)O[C@@H]2C)C[C@@]1(C)O`, the MIC in the test with Staphylococcus aureus stood at 1.6 µg/mL (≈ 1.89 µM); with Bacillus spizizenii, 0.4 µg/mL (≈ 0.471 µM); with Klebsiella pneumoniae, 25 µg/mL (≈ 29.5 µM). In test [1], this molecule gave a pK50 of 6. Besides, the IC50 at Bacterial 70S ribosome is 0.9 µM.
As for `CO[C@@H]1[C@@H](O[C@@H]2O[C@H](C)[C@@H](O[C@H]3C[C@@](C)(O)[C@@H](OC(=O)CC(C)C)[C@H](C)O3)[C@H](N(C)C)[C@H]2O)[C@@H](CC=O)C[C@@H](C)[C@@H](O)/C=C/C=C/C[C@@H](C)OC(=O)C[C@H]1OC(C)=O` [JOSAMYCIN], the figures for the MIC in the test with Staphylococcus aureus, in the test on Bacillus spizizenii and in the test with Klebsiella pneumoniae were 1.6 µg/mL (≈ 1.93 µM), 0.4 µg/mL (≈ 0.483 µM) and 25 µg/mL (≈ 30.2 µM), respectively. The pK50 in test [1] stood at 5.9. On Bacterial 70S ribosome, this molecule had an IC50 of 1.2 µM.
As to `CCCC(=O)O[C@H]1[C@H](C)O[C@@H](O[C@H]2[C@H](N(C)C)[C@@H](OC(=O)CC)[C@H](O[C@H]3[C@@H](CC=O)C[C@@H](C)[C@@H](O)/C=C/C=C/C[C@@H](C)OC(=O)C[C@@H](O)[C@@H]3OC)O[C@@H]2C)C[C@@]1(C)O`, the MIC with Staphylococcus aureus was 0.8 µg/mL (≈ 0.966 µM); in the test with Bacillus spizizenii, 1.6 µg/mL (≈ 1.93 µM); in the test with Klebsiella pneumoniae, 12.5 µg/mL (≈ 15.1 µM). This molecule also had a pK50 in test [1] of 4.9. For the same molecule, the IC50 on Bacterial 70S ribosome was 13.8 µM.
Regarding `CO[C@@H]1[C@@H](O[C@@H]2O[C@H](C)[C@@H](O[C@H]3C[C@@](C)(O)[C@@H](O)[C@H](C)O3)[C@H](N(C)C)[C@H]2O)[C@@H](CC=O)C[C@@H](C)[C@@H](OC(C)=O)/C=C/C=C/C[C@@H](C)OC(=O)C[C@H]1OC(C)=O`, the results for the MIC in the test with Staphylococcus aureus, in the test with Bacillus spizizenii and in the test with Klebsiella pneumoniae were 3.1 µg/mL (≈ 3.94 µM), 1.6 µg/mL (≈ 2.04 µM) and 50 µg/mL (≈ 63.6 µM), respectively. Also, the pK50 in test [1] was 5.2. In addition, the IC50 at Bacterial 70S ribosome was found to be 6.3 µM.
With `CCCC(=O)O[C@H]1[C@H](C)O[C@@H](O[C@H]2[C@H](N(C)C)[C@@H](OC(=O)CCC(=O)O)[C@H](O[C@H]3[C@@H](CC=O)C[C@@H](C)[C@@H](O)/C=C/C=C/C[C@@H](C)OC(=O)C[C@@H](O)[C@@H]3OC)O[C@@H]2C)C[C@@]1(C)O`, the MIC in the test with Staphylococcus aureus was found to be 1.6 µg/mL (≈ 1.83 µM); in the test on Bacillus spizizenii, 0.8 µg/mL (≈ 0.917 µM); with Klebsiella pneumoniae, 100 µg/mL (≈ 115 µM). Besides, the pK50 in test [1] turned out to be 5.7. The same molecule yielded an IC50 at Bacterial 70S ribosome of 1.9 µM.

For the origin of these results see ChEMBL document CHEMBL3244414, “Structure-activity relationships among the O-acyl derivatives of leucomycin. Correlation of minimal inhibitory concentrations with binding to Escherichia coli ribosomes” (J Med Chem, 1977).
